pIC50: −log10 of the molar value. Calls of active or inactive are those of the source. The rule behind the calls is not given here.
Assays:
Trypanosoma cruzi = test: Antitrypanosomal activity against nifurtimox-sensitive Trypanosoma cruzi Tulahuen CL2 infected in human MRC5 SV2 cells assessed as reduction in parasite burden after 168 hrs by CPRG and Nonidet based spectrophotometric analysis; format: functional, organism-based; details: Tulahuen CL2, MRC-5 SV2, 168 h
[1] = Drug metabolism in mouse liver microsomes assessed as UGT mediated compound […] by measuring parent compound remaining at 5 uM after 30 mins in presence of UDPGA by UPLC/MS/ESI analysis; format: ADME; details: 0.5 h
In short: (§1)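 Metabolic stability was run with mouse liver microsomal fraction (S9) and read as percent parent compound remaining over incubation time. Diclofenac served as the reference compound.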

[2] = Drug metabolism in mouse liver microsomes assessed as UGT mediated compound […] by measuring parent compound remaining at 5 uM after 60 mins in presence of UDPGA by UPLC/MS/ESI analysis; format: ADME; details: 1 h; in short: as §1
[3] = Drug metabolism in mouse liver microsomes assessed as UGT mediated compound […] by measuring parent compound remaining at 5 uM after 15 mins in presence of UDPGA by UPLC/MS/ESI analysis; format: ADME; details: 0.25 h; in short: as §1
Leishmania infantum = test: Antileishmanial activity against Leishmania infantum MHOM/MA (BE)/67 amastigotes infected in primary peritoneal mouse macrophages after 120 hrs by giemsa staining-based microscopic analysis; format: functional, organism-based; details: MHOM/MA (BE)/67, 120 h
Peritoneal macrophage = test: Cytotoxicity against mouse primary peritoneal macrophages after 72 hrs by resazurin dye-based fluorimetric analysis; format: cell-based
[4] = Cytotoxicity against human MRC5 SV2 cells after 72 hrs by resazurin dye-based fluorimetric analysis; format: cell-based; details: MRC-5 SV2, 72 h
[5] = test system: Trypanosoma brucei brucei; test: Antitrypanosomal activity against suramin-sensitive Trypanosoma brucei brucei Squib 427 after 72 hrs by resazurin dye-based fluorimetric analysis; format: functional, organism-based; details: Squib 427, 72 h
Plasmodium falciparum = test: Antiplasmodial activity against chloroquine-resistant Plasmodium falciparum K1 infected in human erythrocytes after 72 hrs by Malstat reagent-based spectrophotometric analysis; format: functional, organism-based; details: K1, 72 h
[6] = Drug metabolism in human liver microsomes assessed as UGT mediated compound […] by measuring parent compound remaining at 5 uM after 60 mins in presence of UDPGA by UPLC/MS/ESI analysis; format: ADME; details: read-out: Stability
[7] = Drug metabolism in human liver microsomes assessed as UGT mediated compound […] by measuring parent compound remaining at 5 uM after 15 mins in presence of UDPGA by UPLC/MS/ESI analysis; format: ADME; details: read-out: Stability
[8] = Drug metabolism in human plasma assessed as parent compound remaining after 30 mins by UPLC/MS/ESI analysis; format: ADME, cell-free; details: for remaining at 0.5 h: read-out: Stability
[9] = Drug metabolism in human plasma assessed as parent compound remaining after 1440 mins by UPLC/MS/ESI analysis; format: ADME, cell-free; details: for remaining at 24 h: read-out: Stability
In short: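 Compound incubated in human plasma for 24 h at 37 °C, and the fraction of parent compound remaining was determined.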

[10] = Drug metabolism in human liver microsomes assessed as CYP450 mediated compound […] by measuring parent compound remaining at 5 uM after 15 mins in presence of NADPH by UPLC/MS/ESI analysis; format: ADME; details: read-out: Stability
[11] = Drug metabolism in mouse liver microsomes assessed as CYP450 mediated compound […] by measuring parent compound remaining at 5 uM after 60 mins in presence of NADPH by UPLC/MS/ESI analysis; format: ADME; details: read-out: Stability
[12] = Drug metabolism in human plasma assessed as parent compound remaining after 15 mins by UPLC/MS/ESI analysis; format: ADME, cell-free; details: for remaining at 0.25 h: read-out: Stability
[13] = Drug metabolism in human liver microsomes assessed as CYP450 mediated compound […] by measuring parent compound remaining at 5 uM after 30 mins in presence of NADPH by UPLC/MS/ESI analysis; format: ADME; details: read-out: Stability
[14] = Drug metabolism in human liver microsomes assessed as CYP450 mediated compound […] by measuring parent compound remaining at 5 uM after 60 mins in presence of NADPH by UPLC/MS/ESI analysis; format: ADME; details: read-out: Stability
[15] = Drug metabolism in human plasma assessed as parent compound remaining after 60 mins by UPLC/MS/ESI analysis; format: ADME, cell-free; details: read-out: Stability
[16] = Drug metabolism in mouse liver microsomes assessed as CYP450 mediated compound […] by measuring parent compound remaining at 5 uM after 15 mins in presence of NADPH by UPLC/MS/ESI analysis; format: ADME; details: read-out: Stability
[17] = Drug metabolism in human liver microsomes assessed as UGT mediated compound […] by measuring parent compound remaining at 5 uM after 30 mins in presence of UDPGA by UPLC/MS/ESI analysis; format: ADME; details: read-out: Stability
[18] = Drug metabolism in mouse liver microsomes assessed as CYP450 mediated compound […] by measuring parent compound remaining at 5 uM after 30 mins in presence of NADPH by UPLC/MS/ESI analysis; format: ADME; details: read-out: Stability
[19] = test system: Trypanosoma brucei brucei; test: Antitrypanosomal activity against Trypanosoma brucei brucei Squib 427 infected in Swiss mouse assessed as mouse survival at 10 mg/kg, ip administered as single dose for 5 days and measured on day 14 post infection; format: functional, organism-based
In short: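 Acute T. b. brucei mouse infection model. Dosing was PO or IP at 10–50 mg/kg, once (SID) or twice (BID) daily for 5 days after infection, with 3 mice per group. […] Read-outs were mean survival time and survivors on day 14 post infection.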

[20] = test system: Trypanosoma brucei brucei; test: Antitrypanosomal activity against Trypanosoma brucei brucei Squib 427 assessed as reduction in parasite growth at 7 to 14 times IC50 after 18 to 48 hrs resazurin dye-based fluorimetric analysis; format: functional, organism-based
In short: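 In vitro time course of T. b. brucei growth in the presence of compound, with parasite growth expressed as % of control.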

[21] = test system: Trypanosoma brucei brucei; test: Antitrypanosomal activity against Trypanosoma brucei brucei Squib 427 infected in Swiss mouse assessed as mean survival days at 10 mg/kg, ip administered as single dose for 5 days; format: functional
In short: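 Acute mouse infection model with T. b. brucei. Dosing ran for 5 days after infection, orally or intraperitoneally, once or twice daily. Groups were 3 mice each, with vehicle-treated infected controls. The read-out was mean survival time in days, plus the number of survivors on day 14 post-infection.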

| pIC50 (Leishmania infantum) | pIC50 [5] | pIC50 (Plasmodium falciparum) | SMILES | pIC50 (Trypanosoma cruzi) | pIC50 (Peritoneal macrophage) | pIC50 [4] | further results |
| --- | --- | --- | --- | --- | --- | --- | --- |
| – | – | – | CC1CS(=O)(=O)CCN1/N=C/c1ccc([N+](=O)[O-])o1 (configuration not stated) [NIFURTIMOX] | 6.05 | – | – | – |
| – | – | – | O=C(O)Cc1ccccc1Nc1c(Cl)cccc1Cl [DICLOFENAC] | – | – | – | Stability [1]: 28%; Stability [2]: 30%; Stability [3]: 38% |
| 4.62 | 4.49 | 4.50 | Cc1cc(C)c(Oc2ncnc(Nc3ccccc3)n2)c(C)c1 | 5.09 | 4.49 | 4.75 | – |
| – | – | – | CC/C(=C(\c1ccccc1)c1ccc(OCCN(C)C)cc1)c1ccccc1 [TAMOXIFEN] | – | – | 4.99 | – |
| < 4.19 | < 4.19 | < 4.19 | Cc1ccc(Nc2nc(N)nc(Nc3ccc(C#N)cc3)n2)cc1 | < 4.19 | < 4.19 | < 4.19 | – |
| 4.97 | 4.51 | 4.53 | Cc1cc(C)c(Oc2ncnc(Nc3ccc(F)cc3)n2)c(C)c1 | 5.10 | < 4.19 | 5.10 | – |
| 4.49 | 6.40 | < 4.19 | Cc1ccc(Oc2nc(N)nc(Nc3ccc(F)cc3)n2)cc1 | < 4.19 | 4.49 | < 4.19 | remaining at 1 h, 5 µM [6]: 94%; remaining at 0.25 h, 5 µM [7]: 96%; remaining at 0.5 h [8]: 94%; remaining at 24 h [9]: 95%; remaining at 0.25 h, 5 µM [10]: 107%; remaining at 1 h, 5 µM [11]: 10.5%; remaining at 0.25 h [12]: 104%; remaining at 0.5 h, 5 µM [13]: 99%; Stability [1]: 104%; Stability [2]: 110%; remaining at 1 h, 5 µM [14]: 113%; Stability [3]: 91%; remaining at 1 h [15]: 101%; remaining at 0.25 h, 5 µM [16]: 57%; remaining at 0.5 h, 5 µM [17]: 105%; remaining at 0.5 h, 5 µM [18]: 28% |
| – | – | – | Cc1ccc(C(=O)Nc2ccc(S(=O)(=O)O)c3cc(S(=O)(=O)O)cc(S(=O)(=O)O)c23)cc1NC(=O)c1cccc(NC(=O)Nc2cccc(C(=O)Nc3cc(C(=O)Nc4ccc(S(=O)(=O)O)c5cc(S(=O)(=O)O)cc(S(=O)(=O)O)c45)ccc3C)c2)c1 [SURAMIN] | – | – | – | Activity [19]: Active; Activity [20]: Active; MST [21]: > 7 days |
| 5.09 | 5.09 | 5.27 | Cc1cc(C)c(Oc2nc(Nc3ccc(F)cc3)nc(N3CCCCC3)n2)c(C)c1 | 5.62 | 4.49 | < 4.19 | – |
| < 4.19 | – | < 4.19 | Cc1ccc(Oc2nc(N)nc(Nc3ccc(C#N)cc3)n2)cc1 | 5.10 | < 4.19 | < 4.19 | – |
| < 4.19 | 5.15 | < 4.19 | Cc1cc(Br)c(Nc2nc(N)nc(Nc3ccc(F)cc3)n2)c(Br)c1 | < 4.19 | < 4.19 | 5.17 | – |
| 4.62 | 4.96 | 4.69 | CNc1nc(Nc2ccc(F)cc2)nc(Oc2c(C)cc(C)cc2C)n1 | 5.11 | 4.49 | < 4.19 | – |
| 5.02 | 5.10 | 5.08 | Cc1cc(F)cc(C)c1Nc1nc(N)nc(Nc2ccc(C#N)cc2)n1 | 5.10 | 4.49 | 4.63 | – |
| < 4.19 | 5.55 | < 4.19 | Nc1nc(Nc2ccc(F)cc2)nc(Nc2ccc(F)cc2)n1 | < 4.19 | < 4.19 | < 4.19 | – |
| 5.09 | 5.82 | 4.58 | Cc1cc(C)c(Oc2nc(N)nc(Nc3ccc(Cl)cc3)n2)c(C)c1 | 5.51 | 5.10 | 5.19 | – |
| 5.09 | 5.37 | < 4.19 | Cc1cc(C)c(Oc2nc(N)nc(Oc3ccc(F)cc3)n2)c(C)c1 | < 4.19 | 5.10 | < 4.19 | – |
| < 4.19 | 6.52 | < 4.19 | Cc1cc(C)c(Oc2nc(N)nc(Nc3ccc(F)cc3)n2)c(C)c1 | < 4.19 | < 4.19 | < 4.19 | remaining at 1 h, 5 µM [6]: 91%; remaining at 0.25 h, 5 µM [7]: 95%; remaining at 0.5 h [8]: 104%; Stability ([9]; 24 h): 151%; remaining at 0.25 h, 5 µM [10]: 53%; remaining at 1 h, 5 µM [11]: 0.3%; remaining at 0.25 h [12]: 100%; remaining at 0.5 h, 5 µM [13]: 33%; Stability [1]: 102%; Stability [2]: 112%; remaining at 1 h, 5 µM [14]: 13%; Stability [3]: 94%; remaining at 1 h [15]: 115%; remaining at 0.25 h, 5 µM [16]: 22%; remaining at 0.5 h, 5 µM [17]: 118%; remaining at 0.5 h, 5 µM [18]: 4% |
| 4.49 | < 4.19 | < 4.19 | Cc1cc(C)c(Oc2nc(N)nc(Nc3c(F)cccc3F)n2)c(C)c1 | < 4.19 | 4.49 | < 4.19 | – |
| 4.49 | 5.04 | < 4.19 | Cc1ccc(Nc2nc(N)nc(Nc3c(Br)cc(C)cc3Br)n2)cc1 | < 4.19 | 4.49 | 5.09 | – |
| 4.29 | 5.11 | 4.53 | Cc1ccc(Nc2nc(N)nc(Nc3ccc(C#N)cc3)n2)c(Cl)c1 | < 4.19 | < 4.19 | < 4.19 | – |
| 4.56 | 6.30 | 4.29 | Cc1ccc(Oc2nc(N)nc(Nc3ccc(F)cc3)n2)c(Cl)c1 | 5.11 | 4.49 | < 4.19 | remaining at 1 h, 5 µM [6]: 79%; remaining at 0.25 h, 5 µM [7]: 88%; Stability ([8]; 0.5 h): 124%; remaining at 24 h [9]: 100%; remaining at 0.25 h, 5 µM [10]: 90%; remaining at 1 h, 5 µM [11]: 1.4%; Stability ([12]; 0.25 h): 121%; remaining at 0.5 h, 5 µM [13]: 87%; Stability [1]: 109%; Stability [2]: 113%; remaining at 1 h, 5 µM [14]: 67%; Stability [3]: 108%; remaining at 1 h [15]: 117%; remaining at 0.25 h, 5 µM [16]: 25%; remaining at 0.5 h, 5 µM [17]: 88%; remaining at 0.5 h, 5 µM [18]: 6% |
| 5.09 | 5.89 | 4.76 | Cc1cc(C)c(Oc2nc(N)nc(Nc3cc(F)cc(F)c3)n2)c(C)c1 | 5.64 | 5.10 | 5.36 | – |
| 5.09 | < 4.19 | < 4.19 | Nc1nc(Nc2ccc(F)cc2)nc(Sc2ccc(F)cc2)n1 | 5.16 | 5.10 | < 4.19 | – |
| 4.49 | 5.96 | < 4.19 | Cc1ccc(Oc2nc(N)nc(Nc3ccccc3)n2)cc1 | < 4.19 | 4.49 | < 4.19 | – |
| 4.49 | 4.40 | 4.58 | N#Cc1ccc(Nc2nc(N)nc(Nc3ccc(F)cc3)n2)cc1 | 5.05 | 4.49 | < 4.19 | – |
| 5.09 | 5.16 | 5.06 | Cc1cc(C)c(Oc2nc(N)nc(Nc3ccc(C(F)(F)F)cc3)n2)c(C)c1 | 5.62 | 5.10 | 5.19 | – |

From ChEMBL document CHEMBL4229376, “Optimization of the pharmacokinetic properties of potent anti-trypanosomal triazine derivatives” (Eur J Med Chem, 2018)
